Assay results: ChEMBL document CHEMBL1154578, “Aminosterols from the dogfish shark Squalus acanthias” (2000)
Converted amounts (≈) assume the structure as drawn.

Assays:
Format in all cases: functional
[1] = tested on: Candida albicans; experiment: Antimicrobial activity against Candida albicans ATCC 90028
Summary of the method: (§1)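 Broth microdilution MIC: log-phase microbes at (0.9-1.1) × 10⁵ cfu/mL in 0.5× trypticase soy broth, exposed to increasing amounts of aminosterol in microtiter plates, incubated at 37 °C for 18-24 h. Aminosterol starting solutions at 2 mg/mL in 250 mM sodium acetate, pH 6.6.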

[2] = tested on: Staphylococcus aureus; experiment: Antimicrobial activity against Staphylococcus aureus ATCC 29218; conditions: ATCC 29213, in the assay text read “ATCC 29213” for “ATCC 29218”; summary of the method: as §1
[3] = tested on: Pseudomonas aeruginosa; experiment: Antimicrobial activity against Pseudomonas aeruginosa ATCC 27853; summary of the method: as §1
[4] = tested on: Escherichia coli; experiment: Antimicrobial activity against Escherichia coli ATCC 25922; summary of the method: as §1

`C=C(C)C(=O)CC[C@@H](C)[C@H]1CC[C@H]2[C@@H]3[C@H](O)C[C@H]4C[C@@H](NCCCNCCCCN)CC[C@]4(C)[C@H]3CC[C@]12C` was tested, and the MIC [1] was 2 µg/mL (≈ 3.68 µM), the MIC [2] was 2 µg/mL (≈ 3.68 µM) and the MIC [3] was 16 µg/mL (≈ 29.4 µM). For the same molecule, the MIC [4] was 16 µg/mL (≈ 29.4 µM).

In the case of `CC(COS(=O)(=O)O)C(=O)CC[C@@H](C)[C@H]1CC[C@H]2[C@@H]3[C@H](O)C[C@H]4C[C@@H](NCCCNCCCCN)CC[C@]4(C)[C@H]3CC[C@]12C` (some centres not stated), the MIC [1] is reported as 32 µg/mL (≈ 49.8 µM), the MIC [2] is reported as 8 µg/mL (≈ 12.5 µM) and the MIC [3] is reported as 128 µg/mL (≈ 199 µM). For the same molecule, the MIC [4] was 128 µg/mL (≈ 199 µM).

In the case of `CC(COS(=O)(=O)O)[C@H](O)CC[C@@H](C)[C@H]1CC[C@H]2[C@@H]3[C@H](O)C[C@H]4C[C@@H](NCCCNCCCCN)CC[C@]4(C)[C@H]3CC[C@]12C` (some centres not stated), the MIC [1] is reported as 16 µg/mL (≈ 24.8 µM), the MIC [2] is reported as 4 µg/mL (≈ 6.21 µM) and the MIC [3] is reported as 32 µg/mL (≈ 49.7 µM). It also gave an MIC [4] of 128 µg/mL (≈ 199 µM).

`CC(CSCC(N)C(=O)O)C(=O)CC[C@@H](C)[C@H]1CC[C@H]2[C@@H]3[C@H](O)C[C@H]4C[C@@H](NCCCNCCCCN)CC[C@]4(C)[C@H]3CC[C@]12C` (some centres not stated) showed an MIC [1] of 128 µg/mL (≈ 192 µM), an MIC [2] of 8 µg/mL (≈ 12 µM) and an MIC [3] of 256 µg/mL (≈ 385 µM). For the same molecule, the MIC [4] was 256 µg/mL (≈ 385 µM).

In the case of `CC(C)[C@](CO)(CC[C@@H](C)[C@H]1CC[C@H]2[C@@H]3[C@H](O)C[C@H]4C[C@@H](NCCCNCCCCN)CC[C@]4(C)[C@H]3CC[C@]12C)OS(=O)(=O)O`, the MIC [1] is reported as 32 µg/mL (≈ 48.6 µM), the MIC [2] is reported as 2 µg/mL (≈ 3.04 µM) and the MIC [3] is reported as 16 µg/mL (≈ 24.3 µM). The MIC [4] was 8 µg/mL (≈ 12.2 µM).

`CC(C)[C@@H](CC[C@@H](C)[C@H]1CC[C@H]2[C@@H]3[C@H](O)C[C@H]4C[C@@H](NCCCNCCCCN)CC[C@]4(C)[C@H]3C[C@H](O)[C@]12C)OS(=O)(=O)O` was tested, and the MIC [1] was 32 µg/mL (≈ 49.7 µM), the MIC [2] was 8 µg/mL (≈ 12.4 µM) and the MIC [3] was 16 µg/mL (≈ 24.8 µM). The MIC [4] was 16 µg/mL (≈ 24.8 µM).

With `CC(C)[C@@H](CC[C@@H](C)[C@H]1CC[C@H]2[C@@H]3[C@H](O)C[C@H]4C[C@@H](NCCCNCCCCN)CC[C@]4(C)[C@H]3CC[C@]12C)OS(=O)(=O)O` [SQUALAMINE] the MIC [1] was 16 µg/mL (≈ 25.5 µM), the MIC [2] was 1 µg/mL (≈ 1.59 µM) and the MIC [3] was 16 µg/mL (≈ 25.5 µM). It also gave an MIC [4] of 4 µg/mL (≈ 6.37 µM).

`CC(C)[C@@H](CC[C@@H](C)[C@H]1CC[C@H]2[C@@H]3[C@H](O)C[C@H]4C[C@@H](NCCCNCCCCNCCCN)CC[C@]4(C)[C@H]3CC[C@]12C)OS(=O)(=O)O` [TRODUSQUEMINE] showed an MIC [1] of 4 µg/mL (≈ 5.84 µM), an MIC [2] of 1 µg/mL (≈ 1.46 µM) and an MIC [3] of 4 µg/mL (≈ 5.84 µM). It also gave an MIC [4] of 1 µg/mL (≈ 1.46 µM).
